Measured values published in ChEMBL document CHEMBL1250420, “Identification of chalcones as in vivo liver monofunctional phase II enzymes inducers” (Bioorg Med Chem, 2010).
Calls of active or inactive are those of the source. The rule behind the calls is not given here.

Key:
Rattus norvegicus [1] = assay: Induction glutathione-CYP1A1 in rat liver at 15 mg/kg, po qd by EROD assay
[2] = Mutagenic activity in Salmonella typhimurium TA98 assessed as […] increase in number of revertants at 25 ug/plate after 48 hrs by Ames test; type: toxicity; settings: salmonella enterica subsp. enterica serovar typhimurium
Outline: (§1)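 TA98 pre-incubation Ames test without listed S9: 50 µL test solution, 500 µL 0.1 M phosphate pH 7.4 and 100 µL bacteria (2 × 10^9/mL), 60 min. Top agar with trace histidine/biotin, then 48 h at 37 °C and revertant count. Doses fall by thirds from the minimum toxic dose; DMSO and 4-NPD (20 µg/plate) controls; two independent experiments, means ± SD.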

Rattus norvegicus [3] = assay: Induction glutathione-S-transferase activity in rat liver at 15 mg/kg, po qd
[4] = target: T1, Quinone oxidoreductase (Homo sapiens) (UniProt Q08257); assay: Induction of quinone reductase activity in human MCF7 cells; type: cell-based
T1 sequence (whole entry): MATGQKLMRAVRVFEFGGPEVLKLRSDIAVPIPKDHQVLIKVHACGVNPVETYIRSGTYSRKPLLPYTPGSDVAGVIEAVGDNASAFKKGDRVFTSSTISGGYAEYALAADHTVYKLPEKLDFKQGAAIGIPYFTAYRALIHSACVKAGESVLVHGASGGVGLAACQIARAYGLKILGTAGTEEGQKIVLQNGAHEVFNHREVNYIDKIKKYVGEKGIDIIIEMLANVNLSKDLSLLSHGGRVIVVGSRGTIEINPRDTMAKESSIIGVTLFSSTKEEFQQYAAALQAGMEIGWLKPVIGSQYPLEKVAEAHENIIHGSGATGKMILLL
Outline: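 QR induction in MCF-7 tumour cells at 40 µM, a level chosen from a flavone dose–response; result given as ratio of QR specific activity, treated/control.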

[5] = Mutagenic activity in Salmonella typhimurium TA98 assessed as […] increase in number of revertants at 3 ug/plate after 48 hrs by Ames test; type: toxicity; settings: salmonella enterica subsp. enterica serovar typhimurium
Outline: as §1

MCF7 = assay: Cytotoxicity against human MCF7 cells; type: functional, cell-based
HT-29 = assay: Cytotoxicity against human HT-29 cells; type: functional, cell-based
[6] = Mutagenic activity in Salmonella typhimurium TA98 assessed as […] increase in number of revertants at 225 ug/plate after 48 hrs by Ames test; type: toxicity; settings: salmonella enterica subsp. enterica serovar typhimurium
Outline: as §1

Rattus norvegicus [7] = assay: Induction of quinone reductase activity in rat liver at 22.5 mg/kg, po qd; type: functional
Outline: (§2)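 Oral dosing for 15 days over 3 weeks, then liver QR read as loss of 600 nm absorbance of DCPIP (80 µM) with 0.2 mM NADH, 5 µM FAD, 25 mM Tris–HCl pH 7.4, 6% BSA, 0.01% Tween 20. Specific activity expressed as % change from basal-diet control, n = 5, means ± SE, Student's t-test.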

[8] = Mutagenic activity in Salmonella typhimurium TA98 assessed as […] increase in number of revertants at 8 ug/plate after 48 hrs by Ames test; type: toxicity; settings: salmonella enterica subsp. enterica serovar typhimurium
Outline: as §1

TK-10 = assay: Cytotoxicity against human TK10 cells; type: functional, cell-based
[9] = Mutagenic activity in Salmonella typhimurium TA98 assessed as […] increase in number of revertants at 75 ug/plate after 48 hrs by Ames test; type: toxicity; settings: salmonella enterica subsp. enterica serovar typhimurium
Outline: as §1

Rattus norvegicus [10] = assay: Induction glutathione-CYP1A1 in rat liver at 15 mg/kg, po qd by EROD assay; type: functional
Outline: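 Rat liver CYP1A1 read as EROD activity: fluorescence increase from resorufin released from 7-ethoxyresorufin, in 100 mM phosphate buffer pH 7.6 with 250 µM NADPH. Oral dosing for 15 days over 3 weeks; change in specific activity expressed as % of basal-diet control, n = 5, means ± SE, Student's t-test.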

Rattus norvegicus [11] = assay: Induction glutathione-S-transferase activity in rat liver at 15 mg/kg, po qd; type: functional
Outline: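 Hepatic GST after oral dosing for 15 days over 3 weeks. Substrates 1 mM CDNB and 1 mM reduced glutathione in 100 mM phosphate buffer pH 6.5; CDNB–GSH conjugate followed at 340 nm. Specific activity given as % change from basal-diet control, n = 5, means ± SE, Student's t-test.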

Rattus norvegicus [12] = assay: Induction of quinone reductase activity in rat liver at 15 mg/kg, po qd; type: functional
Outline: as §2

Rattus norvegicus [13] = assay: Toxicity in Sprague-Dawley rat assessed as leucocyte level at 10 mg/kg/day, po; settings: in vivo
Rattus norvegicus [14] = assay: Toxicity in Sprague-Dawley rat assessed as haemoglobin level at 10 mg/kg/day, po (RVb = 15.1 +/- 4.1 g/L); settings: in vivo
Rattus norvegicus [15] = assay: Toxicity in Sprague-Dawley rat assessed as change in body weight at 250 mg/kg, po; type: organism-based; parameters: dose 250 mg/kg, route oral; settings: in vivo
Outline: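 Healthy female Sprague–Dawley rats (about 200 g, 5–7 per group) given a single oral dose by intragastric syringe, suspended in saline/Tween 80 (4:1); vehicle-treated controls included. Daily weighing and observation for 3 days, then sacrifice with clinical biochemistry, haematology and organ histology.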

Rattus norvegicus [16] = assay: Toxicity in Sprague-Dawley rat assessed as change in body weight at 10 mg/kg/day, po; settings: in vivo
Rattus norvegicus [17] = assay: Toxicity in Sprague-Dawley rat assessed as glutamic-pyruvate level at 10 mg/kg/day, po (RVb = 22.8 +/-13.2 U/L); settings: in vivo
Rattus norvegicus [18] = assay: Toxicity in Sprague-Dawley rat assessed as glutamic-oxalate transaminase level at 10 mg/kg/day, po (RVb = 71.4 +/- 7.8 U/L); settings: in vivo
Liver microsomes [19] = assay: Metabolic stability in rat liver microsome; type: ADME
Outline: (§3)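 Female Wistar rat liver microsomes (100,000 × g pellet) at 1 mg/mL protein with 400 µM flavonoid (DMSO <1%). Incubated 0.5 h at 37 °C, with or without an NADPH-generating system (MgCl2, NADP+, glucose 6-phosphate, G6PDH) in 0.1 M phosphate pH 7.4, 1.5 mM EDTA. Heat-inactivated control included; triplicate; read by UV spectra and chromatography.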

Liver microsomes [20] = assay: Metabolic stability in rat liver microsome in presence of NADPH; type: ADME
Outline: as §3

[21] = dose 15.0 mg/kg, in the assay text read “at 15.0 mg/kg” for “at 22.5 mg/kg”

| Compound | Activity (MCF7) | Activity (HT-29) | Activity (Rattus norvegicus [7]; [21]) [%] | Activity (TK-10) | Activity (Rattus norvegicus [10]) [%] | Activity (Rattus norvegicus [11]) [%] | Activity (Rattus norvegicus [12]) [%] | Activity (Rattus norvegicus [13]) [µL⁻¹] | Activity (Rattus norvegicus [14]) [g/L] | Activity (Rattus norvegicus [16]) | further results |
| --- | --- | --- | --- | --- | --- | --- | --- | --- | --- | --- | --- |
| O=C(/C=C/c1ccccn1)c1ccccc1O | Active | Active | 13 | Active | – | – | – | – | – | – | Activity (Rattus norvegicus [1]): 10%; Activity [2]: 16; Activity (Rattus norvegicus [3]): 20%; Activity [4]: Active; Activity [5]: 13; Activity [6]: 18; Activity [8]: 17; Activity [9]: 17 |
| O=C(/C=C/c1ccc2c(c1)OCO2)c1ccccc1O | inactive | inactive | 30 | inactive | – | – | – | – | – | – | Activity (Rattus norvegicus [1]): -50%; Activity (Rattus norvegicus [3]): -20% |
| O=C(/C=C/c1ccc(Cl)cc1)c1ccccc1O | inactive | Active | 20 | Active | – | – | – | – | – | – | Activity (Rattus norvegicus [1]): -10%; Activity (Rattus norvegicus [3]): -20% |
| O=C(/C=C/c1ccc(Cl)cc1)c1ccccc1 [4-CHLORO CHALCONE] | inactive | Active | – | Active | 40 | -20 | 10 | – | – | – | – |
| O=C(/C=C/c1cccs1)c1ccccc1O | – | – | – | – | 20 | 10 | 10 | – | – | – | Activity [2]: 19; Activity [5]: 15; Activity [6]: 14; Activity [8]: 16; Activity [9]: 13 |
| CSc1ccc(/C=C/C(=O)c2ccccc2)cc1 | inactive | inactive | – | Active | 750 | 30 | 20 | – | – | – | – |
| COc1ccc(/C=C/C(=O)c2ccccc2)cc1 [4-METHOXY CHALCONE] | inactive | Active | – | Active | -30 | -10 | 10 | – | – | – | – |
| O=C(/C=C/c1ccccc1)c1ccccc1O [2'-HYDROXYCHALCONE] | Active | Active | – | Active | -60 | 30 | 10 | 5200 | 11.3 | – | Activity [2]: 17; Activity [4]: Active; Activity [5]: 13; Activity (Rattus norvegicus [15]): Non-toxic; Activity [6]: 14; Activity (Rattus norvegicus [7]; dose 22.5 mg/kg): 10%; Activity [8]: 16; Activity [9]: 20 |
| COc1ccc(C2CC(=O)c3ccccc3O2)cc1 (centres undefined) | Active | inactive | – | Active | – | – | – | 8600 | 11.3 | Non-toxic | – |
| COc1ccc(/C=C/C(=O)c2ccccc2O)cc1OC | Active | inactive | -20 | Active | – | – | – | 9600 | 9.3 | Non-toxic | Activity (Rattus norvegicus [17]): 15 U/L; Activity (Rattus norvegicus [18]): 62.1 U/L |
| Nc1ccc(/C=C/C(=O)c2ccccc2O)cc1 | inactive | inactive | 0 | inactive | – | – | – | – | – | – | – |
| O=c1cc(-c2ccccc2Br)oc2ccccc12 | Active | inactive | – | inactive | – | – | – | 4500 | 9.6 | Non-toxic | Activity (Rattus norvegicus [17]): 45.4 U/L; Activity (Rattus norvegicus [18]): 52.9 U/L |
| O=c1cc(-c2ccccc2)oc2ccccc12 [FLAVONE] | inactive | inactive | – | inactive | – | – | -30 | – | – | – | – |
| CN(C)c1ccc(/C=C/C(=O)c2ccccc2O)cc1 | inactive | inactive | – | inactive | – | – | – | 5500 | 11.5 | Non-toxic | – |
| O=C(/C=C/c1ccc(Br)cc1)c1ccccc1O | inactive | inactive | 128 | inactive | – | – | – | 7700 | 8.4 | Non-toxic | Stability (Liver microsomes [19]): Stable; Activity (Rattus norvegicus [1]): -80%; Activity (Rattus norvegicus [3]): -30%; Activity [4]: Active; Activity (Rattus norvegicus [17]): 26 U/L; Activity (Rattus norvegicus [18]): 61.7 U/L; Stability (Liver microsomes [20]): Stable |
| O=c1cc(-c2ccc(Br)cc2)oc2ccccc12 | inactive | inactive | – | inactive | – | – | 30 | – | – | Non-toxic | – |
| O=C1CC(c2ccccc2Br)Oc2ccccc21 (centres undefined) | Active | inactive | – | inactive | 30 | 10 | 10 | – | – | – | – |
| COc1ccc(/C=C/C(=O)c2ccccc2O)cc1 | Active | inactive | 60 | Active | – | – | – | 7300 | 12.3 | – | Activity (Rattus norvegicus [1]): -40%; Activity (Rattus norvegicus [3]): -10%; Activity (Rattus norvegicus [17]): 13.2 U/L; Activity (Rattus norvegicus [18]): 52.2 U/L; Activity (Rattus norvegicus [15]): Non-toxic |
